A word on the inhibition in vivo: it is the share of the control response that was lost under treatment.

We go through two compounds from ChEMBL document CHEMBL3259629, “Discovery and optimization of piperidyl-1,2,3-triazole ureas as potent, selective, and in vivo-active inhibitors of α/β-hydrolase domain containing 6 (ABHD6)” (J Med Chem, 2013).

Assay [1] concerns Mus musculus. Kind of assay: In vivo inhibition of ABHD6 in C57Bl/6 mouse brain at 20 mg/kg, ip after 4 hrs by FP-rhodamine/HT-10-labelled gel-based competitive assay. The note with it: C57Bl/6, Brain.
Assay [2] deals with Mus musculus. The assay can be described thus: In vivo inhibition of DDH2 in C57Bl/6 mouse liver and bain at 0.1 to 1 mg/kg, ip after 4 hrs by FP-rhodamine-labelled gel-based competitive ABPP assay. The class given is functional, organism-based. In a few lines:
(§1)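 C57Bl/6 mice dosed i.p. at 0.1, 0.5 or 1 mg kg⁻¹ in 18:1:1 saline/ethanol/PEG40 (ethoxylated castor oil), 10 μL g⁻¹. Killed after 4 hr under isoflurane by cervical dislocation. Brain and liver membrane fractions (100,000 × g) labelled with FP-rhodamine or HT-01 (1 μM, 30 min, 37 °C), then SDS-PAGE and in-gel fluorescence scanning. Liver ABHD6 read from HT-01 gels.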

Assay [3] concerns Mus musculus. The assay can be described thus: In vivo inhibition of PLA2G7 in C57Bl/6 mouse liver and bain at 0.1 to 1 mg/kg, ip after 4 hrs by FP-rhodamine-labelled gel-based competitive ABPP assay. Type of assay: functional, organism-based. The essentials: as §1

Activity calls are given as the source filed them. The calls are words filed in the database; no cut-off is given here. Bounds are passed on as bounds.

`O=C(c1cccc(-c2ccc(-c3cn(C(=O)N4CCCCC4c4ccccc4)nn3)cc2)c1)N1CCCCC1` (racemic): the inhibition in vivo at 20 mg/kg with Mus musculus [1] was above 70%.

For the compound `O=C(O)c1cccc(-c2ccc(-c3cn(C(=O)N4CCCCC4Cc4ccccc4)nn3)cc2)c1` (racemic), the inhibition result in the assay on Mus musculus [2] and in the assay with Mus musculus [3] was “inactive” throughout.
